# Results published in ChEMBL document CHEMBL1154766, “Synthesis and biological evaluation of new podophyllic aldehyde derivatives with cytotoxic and apoptosis-inducing activities” (2010).
# Calls of active or inactive are those of the source. No cut-off for these calls is given here.
# What was measured:
# A549 = assay: Cytotoxicity against human A549 cells after 72 hrs by SRB assay; format: functional; conditions: A549, 72 h
# How it was run: (§1)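 SRB growth assay: 5 × 10³ cells/well in RPMI, attached 18 h drug-free, then compound added in DMSO/H₂O 3:7 for 72 h. Fixed with cold 50% TCA 60 min at 4 °C, stained 0.4% SRB in 1% acetic acid 10 min, bound dye solubilized in Tris, OD 490 nm. GI50 from 100[(T−T0)/(C−T0)] = 50; mean of triplicates.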
# HT-29 [1] = assay: Cytotoxicity against human HT-29 cells after 72 hrs by SRB assay; format: functional; conditions: HT-29, 72 h; how it was run: as §1
# HT-29 [2] = assay: Cell cycle arrest in human HT-29 cells assessed as accumulation at G2/M phase at 1 uM after 24 hrs by flow cytometry; format: functional
# How it was run: (§2)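 HT-29 cells incubated at 1 μM for 24, 48 or 72 h alongside untreated controls. (3-5) × 10⁵ cells fixed overnight in 70% ethanol at 4 °C, PBS-washed three times, then treated 1 h at room temperature with 1 mg/mL RNase A and 20 μg/mL propidium iodide. DNA content read by flow cytometry; apoptosis taken as % cells in sub-G1 peak. Representative of three independent experiments.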
# HT-29 [3] = assay: Cell cycle arrest in human HT-29 cells assessed as accumulation at G0/G1 phase at 1 uM after 72 hrs by flow cytometry; format: functional; how it was run: as §2
# HT-29 [4] = assay: Cell cycle arrest in human HT-29 cells assessed as accumulation at S phase at 1 uM after 24 hrs by flow cytometry; format: functional; how it was run: as §2
# HT-29 [5] = assay: Induction of microtubule disruption in human HT-29 cells at 1 uM after 24 hrs; format: cell-based
# How it was run: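 HT-29 cells on poly-L-lysine coverslips exposed to 1 μM for 24 h, washed in HPEM (pH 6.6), fixed with 4% paraformaldehyde 15 min, permeabilized with 0.5% Triton X-100. Anti-α-tubulin mouse monoclonal (1:150, 1 h) then CY3 anti-mouse IgG (1 h, 4 °C); nuclei DAPI-stained; imaged by confocal microscopy. Representative of at least three experiments.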
# HT-29 [6] = assay: Cell cycle arrest in human HT-29 cells assessed as accumulation at G2/M phase at 1 uM after 72 hrs by flow cytometry; format: functional; how it was run: as §2
# HT-29 [7] = assay: Cell cycle arrest in human HT-29 cells assessed as accumulation at G0/G1 phase at 1 uM after 24 hrs by flow cytometry; format: functional; how it was run: as §2
# HT-29 [8] = assay: Cell cycle arrest in human HT-29 cells assessed as accumulation at G0/G1 phase at 1 uM after 48 hrs by flow cytometry; format: functional; how it was run: as §2
# HT-29 [9] = assay: Induction of apoptosis in human HT-29 cells assessed as accumulation at subG1 phase at 1 uM after 48 hrs by flow cytometry; format: functional; how it was run: as §2
# MDA-MB-231 = assay: Cytotoxicity against human MDA-MB-231 cells after 72 hrs by SRB assay; format: functional; conditions: MDA-MB-231, 72 h; how it was run: as §1
# HT-29 [10] = assay: Cell cycle arrest in human HT-29 cells assessed as accumulation at S phase at 1 uM after 48 hrs by flow cytometry; format: functional; how it was run: as §2
# HT-29 [11] = assay: Cell cycle arrest in human HT-29 cells assessed as accumulation at G2/M phase at 1 uM after 48 hrs by flow cytometry; format: functional; how it was run: as §2
# HT-29 [12] = assay: Cell cycle arrest in human HT-29 cells assessed as accumulation at S phase at 1 uM after 72 hrs by flow cytometry; format: functional; how it was run: as §2
# HT-29 [13] = assay: Induction of apoptosis in human HT-29 cells assessed as accumulation at subG1 phase at 1 uM after 24 hrs by flow cytometry; format: functional; how it was run: as §2
# HT-29 [14] = assay: Induction of apoptosis in human HT-29 cells assessed as accumulation at subG1 phase at 1 uM after 72 hrs by flow cytometry; format: functional; how it was run: as §2
Structure (SMILES),GI50 (A549) [nM],GI50 (HT-29 [1]) [nM],Activity (HT-29 [2]) [%],Activity (HT-29 [3]) [%],Activity (HT-29 [4]) [%],Activity (HT-29 [5]),Activity (HT-29 [6]) [%],Activity (HT-29 [7]) [%],Activity (HT-29 [8]) [%],Activity (HT-29 [9]) [%],GI50 (MDA-MB-231) [nM],Activity (HT-29 [10]) [%],Activity (HT-29 [11]) [%],Activity (HT-29 [12]) [%],Activity (HT-29 [13]) [%],Activity (HT-29 [14]) [%]
COc1ccc(NC(=O)[C@@H]2C(C=O)=Cc3cc4c(cc3[C@H]2c2cc(OC)c(OC)c(OC)c2)OCO4)cc1,1200,800,25.2,36.4,13.2,inactive,2.6,48,50.4,45.2,4600,1.8,2.6,8.4,13.6,52.6
COc1cc([C@@H]2c3cc4c(cc3C=C(C=O)[C@H]2C(=O)OCCCBr)OCO4)cc(OC)c1OC,130,140,14.2,31.6,9.7,inactive,0.4,46.9,38.9,34.6,170,8.4,18.1,0.3,29.2,67.7
